Experimental data as given in ChEMBL document CHEMBL2146426, “Antitubercular nitrofuran isoxazolines with improved pharmacokinetic properties” (Bioorg Med Chem, 2012).
In brackets after ≈: the same amount, converted by molar mass.

How the values were obtained:
[1] = Apparent permeability of the compound from apical to basal side of human Caco2 cells at 50 umol/L after 2 hrs by UPLC/MS analysis; assay type: ADME, cell-based; conditions: Caco-2
Summary of the method: (§1)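 Caco-2 monolayers grown 7 days on Transwell inserts, washed with HBSS/HEPES pH 7.4. Compound at 50 µmol/L added apically or basolaterally, then 2 h at 37°C. Receiver side sampled and quantified by UPLC/MS. Papp = (dQ/dt)/(A×C0), triplicates.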

[2] = Plasma protein binding in mouse at 10 uM after 4 hrs by LC/MS analysis; assay type: ADME, cell-free; conditions: read-out: PPB (converted)
Summary of the method: (§2)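 Compound at 10 µM (0.1% DMSO) in mouse or human plasma. Rapid equilibrium dialysis (MWCO 8K) against DPBS pH 7.4, 4 h at 37°C with orbital shaking. Both chambers matrix-matched, precipitated with acetonitrile containing warfarin internal standard, quantified by LC–MS. %Free = buffer/plasma × 100; %Bound = 100 − %Free.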

[3] = Plasma protein binding in human at 10 uM after 4 hrs by LC/MS analysis; assay type: ADME, cell-free; conditions: read-out: PPB (converted); summary of the method: as §2
Staphylococcus aureus = test: Antibacterial activity against Staphylococcus aureus ATCC 29213 after overnight incubation by microbroth dilution technique; assay type: functional
Summary of the method: (§3)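 Two-fold serial broth dilutions per CLSI; inoculum about 10^5 CFU/mL; top final drug concentration 200 µg/mL; incubated aerobically overnight at 37°C. MIC read visually as the lowest concentration with no visible growth.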

Streptococcus pyogenes = test: Antibacterial activity against Streptococcus pyogenes ATCC 700294 after overnight incubation by microbroth dilution technique; assay type: functional; summary of the method: as §3
Streptococcus pneumoniae = test: Antibacterial activity against Streptococcus pneumoniae DAW27 after overnight incubation by microbroth dilution technique; assay type: functional; summary of the method: as §3
Enterococcus faecalis = test: Antibacterial activity against Enterococcus faecalis ATCC 3186 after overnight incubation by microbroth dilution technique; assay type: functional; summary of the method: as §3
Bacillus subtilis = test: Antibacterial activity against Bacillus subtilis ATCC 23857 after overnight incubation by microbroth dilution technique; assay type: functional
Summary of the method: (§4)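 Non-mycobacterial strains: two-fold serial dilutions in broth by CLSI microbroth dilution. Inoculum about 10^5 cfu/mL; top final drug concentration 200 µg/mL. Aerobic incubation at 37°C overnight. MIC read visually as the lowest concentration with no visible growth.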

Bacillus anthracis = test: Antibacterial activity against Bacillus anthracis Sterne 34F2 after overnight incubation by microbroth dilution technique; assay type: functional; summary of the method: as §4
Escherichia coli = test: Antibacterial activity against Escherichia coli K12 after overnight incubation by microbroth dilution technique; assay type: functional; conditions: K-12; summary of the method: as §4
[4] = Cmax in Sprague-Dawley rat at 10 mg/kg, iv; assay type: ADME, organism-based; design: dose 10 mg/kg, route intravenous; conditions: in vivo
Summary of the method: (§5)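 Rats, n=5, given 10 mg/kg IV via femoral vein catheter. Vehicle was 2% ethanol/saline or 30% DMSO/30% propylene glycol/20% PEG 3000/20% saline, depending on compound. Plasma sampled 0–48 h and urine collected in intervals to 48 h; both assayed by LC-MS/MS after acetonitrile precipitation. Non-compartmental analysis: CL = dose/AUC0-∞; fe = cumulative unchanged urinary amount/dose.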

[5] = AUC (0 to infinity) in Sprague-Dawley rat at 10 mg/kg, iv; assay type: ADME, organism-based; design: time infinity, dose 10 mg/kg, route intravenous; conditions: plasma; summary of the method: as §5
[6] = Half life in Sprague-Dawley rat at 10 mg/kg, iv; assay type: ADME, organism-based; design: dose 10 mg/kg, route intravenous; conditions: in vivo; summary of the method: as §5
[7] = Clearance in Sprague-Dawley rat at 10 mg/kg, iv; assay type: ADME, organism-based; design: dose 10 mg/kg, route intravenous; conditions: in vivo; summary of the method: as §5
[8] = Volume of distribution in Sprague-Dawley rat at 10 mg/kg, iv; assay type: ADME, organism-based; design: dose 10 mg/kg, route intravenous; conditions: in vivo; summary of the method: as §5
[9] = Drug excretion in Sprague-Dawley rat urine at 10 mg/kg, iv; assay type: ADME, organism-based; design: dose 10 mg/kg, route intravenous; conditions: read-out: Drug excretion; summary of the method: as §5
Rattus norvegicus [10] = test: Oral bioavailability in Sprague-Dawley rat at 100 mg/kg; assay type: ADME, organism-based; conditions: in vivo
Summary of the method: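 Fasted rats, n=5, dosed 100 mg/kg by oral gavage. Vehicle was 2% methanol, 60:40 PEG 3000/water or 10% vitamin E TPGS, depending on compound. Plasma sampled to 48 h and assayed by LC-MS/MS. F = (AUCoral×DoseIV)/(AUCIV×Doseoral), referenced to 10 mg/kg IV.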

Vero = test: Cytotoxicity against african green monkey Vero cells after 72 hrs by MTT assay; assay type: cell-based; conditions: Chlorocebus sabaeus
Summary of the method: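 Vero cells in DMEM with 10% FBS, seeded at ~10% confluency and left to adhere overnight. Two-fold serial dilutions applied for 72 h at 37°C, 5% CO2. MTT read-out at 570 nm after overnight solubilization.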

Rattus norvegicus [11] = test: Toxicity in Sprague-Dawley rat assessed as seizures at 10 mg/kg, iv; assay type: organism-based; design: dose 10 mg/kg, route intravenous; conditions: in vivo
Summary of the method: (§6)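 Observed during rat IV pharmacokinetic study (n=5). Single 10 mg/kg dose via femoral vein catheter, flushed with heparinized locking solution. Vehicle was 2% ethanol/saline or 30% DMSO/30% propylene glycol/20% PEG 3000/20% saline. Animals followed with serial blood sampling to 48 h.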

Rattus norvegicus [12] = test: Toxicity in Sprague-Dawley rat assessed as mortality at 10 mg/kg, iv; assay type: organism-based; design: dose 10 mg/kg, route intravenous; conditions: in vivo; summary of the method: as §6
Rattus norvegicus [13] = test: Toxicity in Sprague-Dawley rat assessed as mortality at 100 mg/kg, po; assay type: organism-based; design: dose 100 mg/kg, route oral; conditions: in vivo
Summary of the method: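 Observed during rat oral pharmacokinetic study (n=5). Overnight-fasted animals, water ad libitum, received 100 mg/kg by oral gavage. Vehicle was compound-dependent: 2% methanol (sonicated), 60:40 PEG 3000/water, or 10% vitamin E TPGS. Animals followed with sampling to 48 h.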

[14] = system: Mycobacterium tuberculosis; test: Antitubercular activity against Mycobacterium tuberculosis after 7 to 14 days by microbroth dilution technique; assay type: functional
Summary of the method: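 M. tuberculosis: CLSI microbroth dilution using two-fold serial drug dilutions in broth. Inoculum about 10^6 CFU/mL; top final concentration 200 µg/mL. Incubated aerobically at 37°C for 7 or 14 days. MIC taken as the lowest concentration preventing visible growth by eye.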

[15] = Solubility of the compound at pH 7.4 after 18 hrs by UV spectrometry; assay type: physicochemical; conditions: buffer, pH 7.4, 18 h
Summary of the method: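 10 mM DMSO stocks diluted 100-fold in system solution buffer pH 7.4 and held 18 h at room temperature. Filtered, diluted 1:1 with isopropanol and measured by UV (230–500 nm). Compared against a 600-fold diluted reference in buffer/isopropanol. Triplicates.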

[16] = Half life in mouse liver microsomes; assay type: ADME, Microsome
Summary of the method: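 Mouse liver microsomes at 0.6381 mg/mL protein in 0.1 M potassium phosphate pH 7.4 with EDTA. Reaction started with NADPH regenerating system at 37°C; six time points including 0, triplicate wells. Quenched in cold acetonitrile with warfarin internal standard, analysed by LC–MS. Half-life from a first-order least-squares fit.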

[17] = Half life in human liver microsomes; assay type: ADME, Microsome
[18] = Apparent permeability of the compound from basal to apical side of human Caco2 cells at 50 umol/L after 2 hrs by UPLC/MS analysis; assay type: ADME, cell-based; conditions: Caco-2; summary of the method: as §1
[19] = Efflux ratio of apparent permeability from basal to apical side to apical to basal side of human Caco2 cells; conditions: Caco-2
[20] = Cmax in rat at 10 mg/kg, iv; assay type: ADME, organism-based; design: dose 10 mg/kg, route intravenous; conditions: in vivo
Summary of the method: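 Rats (n=5) given 10 mg/kg IV via femoral vein catheter. Vehicle was 2% ethanol/saline or 30% DMSO/30% propylene glycol/20% PEG 3000/20% saline, depending on compound. Serial plasma sampled 0–48 h and assayed by LC-MS/MS after acetonitrile precipitation. Cmax read by visual inspection of the concentration–time curve.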

[21] = Volume of distribution in rat; assay type: ADME, organism-based; conditions: in vivo
Summary of the method: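 Plasma concentration–time data from rats (n=5) after IV 10 mg/kg or oral 100 mg/kg. Samples taken 0.25–48 h and measured by LC-MS/MS. Non-compartmental analysis; Vd calculated as AUMC0-∞ × dose divided by the square of AUC0-∞.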

[22] = Drug excretion in rat urine; assay type: ADME; conditions: read-out: Drug excretion
[23] = Oral bioavailability in rat; assay type: ADME, organism-based; conditions: in vivo
[24] = AUC (0 to infinity) in rat at 10 mg/kg, iv; assay type: ADME, organism-based; design: time infinity, dose 10 mg/kg, route intravenous; conditions: plasma; summary of the method: as §5
Rattus norvegicus [25] = organism: Rattus norvegicus; test: Half life in rat; assay type: ADME, organism-based; conditions: in vivo
Rattus norvegicus [26] = organism: Rattus norvegicus; test: Clearance in rat; assay type: ADME, organism-based; conditions: in vivo

SMILES: O=[N+]([O-])c1ccc(C2=NOC(c3ccc(N4CCOCC4)cc3)C2)o1 (configuration not stated)
- Papp A→B at 2 h, 50 µM [1]: 17.2 ×10⁻⁶ cm/s
- fraction unbound at 4 h, 10 µM [2]: 0.036
- fraction unbound at 4 h, 10 µM [3]: 0.038
- MIC (Staphylococcus aureus): 6.25 µg/mL (≈ 18.2 µM)
- MIC (Streptococcus pyogenes): 25 µg/mL (≈ 72.8 µM)
- MIC (Streptococcus pneumoniae): 50 µg/mL (≈ 146 µM)
- MIC (Enterococcus faecalis): > 200 µg/mL
- MIC (Bacillus subtilis): 12.5 µg/mL (≈ 36.4 µM)
- MIC (Bacillus anthracis): 12.5 µg/mL (≈ 36.4 µM)
- MIC (Escherichia coli): > 200 µg/mL
- Cmax [4]: 830 ng/mL
- AUC(0-inf) [5]: 1630 ng·h/mL
- half-life [6]: 2.39 h
- clearance [7]: 108 mL/min/kg
- Vd [8]: 35 L/kg
- dose excreted [9]: 0%
- F (Rattus norvegicus [10]): 100%
- IC50 (Vero): 2.9 µg/mL (≈ 8.45 µM)
- Activity (Rattus norvegicus [11]): Non-toxic
- Activity (Rattus norvegicus [12]): Non-toxic
- Activity (Rattus norvegicus [13]): Non-toxic

SMILES: O=[N+]([O-])c1ccc(C2=NOC(c3ccc(N4CCCCC4)cc3)C2)o1 (configuration not stated)
- MIC [14]: 6 µg/mL (≈ 17.6 µM)
- solubility [15]: 1.1 µg/mL (≈ 3.22 µM)
- half-life [16]: 0.78 h
- half-life [17]: 0.47 h
- Papp A→B at 2 h, 50 µM [1]: 7.61 ×10⁻⁶ cm/s
- Papp B→A at 2 h, 50 µM [18]: 10.3 ×10⁻⁶ cm/s
- efflux ratio [19]: 1.35
- fraction unbound at 4 h, 10 µM [2]: 0.012
- MIC (Staphylococcus aureus): 12.5 µg/mL (≈ 36.6 µM)
- MIC (Streptococcus pyogenes): 100 µg/mL (≈ 293 µM)
- MIC (Streptococcus pneumoniae): 200 µg/mL (≈ 586 µM)
- MIC (Enterococcus faecalis): > 200 µg/mL
- MIC (Bacillus subtilis): 50 µg/mL (≈ 146 µM)
- MIC (Bacillus anthracis): > 200 µg/mL
- MIC (Escherichia coli): > 200 µg/mL
- Cmax [4]: 2280 ng/mL
- AUC(0-inf) [5]: 2750 ng·h/mL
- half-life [6]: 2.79 h
- clearance [7]: 62.8 mL/min/kg
- Vd [8]: 10.9 L/kg
- dose excreted [9]: 0%
- F (Rattus norvegicus [10]): 29.4%
- IC50 (Vero): 2.5 µg/mL (≈ 7.32 µM)
- Activity (Rattus norvegicus [11]): Non-toxic
- Activity (Rattus norvegicus [12]): Non-toxic
- Activity (Rattus norvegicus [13]): Non-toxic

SMILES: CC(=O)NC[C@H]1CN(c2ccc(N3CCOCC3)c(F)c2)C(=O)O1 [LINEZOLID]
- Cmax [20]: 15000 ng/mL
- Vd [21]: 0.72 L/kg
- dose excreted [22]: 73%

SMILES: CC1COc2c(N3CCN(C)CC3)c(F)cc3c(=O)c(C(=O)O)cn1c23 (configuration not stated) [OFLOXACIN]
- bioavailability [23]: 78%
- Cmax [20]: 10900 ng/mL
- AUC(0-inf) [24]: 6100 ng·h/mL
- t1/2 (Rattus norvegicus [25]): 1.5 h
- CL (Rattus norvegicus [26]): 14.3 mL/min/kg
- Vd [21]: 0.99 L/kg
- dose excreted [22]: 46%
